# Measured values reported in ChEMBL document CHEMBL1159121, “Synthesis, in vitro structure-activity relationship, and in vivo studies of 2-arylthiazolidine-4-carboxylic acid amides as anticancer agents” (Bioorg Med Chem, 2010).
# Experiments:
# HCT-116 = assay: Growth inhibition of human HCT116 cells; type: functional
# MDA-MB-231 = assay: Growth inhibition of human MDA-MB-231 cells; type: functional
# [1] = Cytotoxicity against human fibroblasts after 48 hrs by SRB assay; type: cell-based; settings: Fibroblast
# How it was run: (§1)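 Melanoma lines and control fibroblasts grown at 37 °C, 5% CO2, then exposed to a wide concentration range for 48 h in round-bottom 96-well plates. Fixed with 10% TCA, stained with SRB, protein read at 560 nm. IC50 (50% growth inhibition versus untreated) obtained by nonlinear regression.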
# OVCAR-8 = assay: Growth inhibition of human OVCAR8 cells; type: functional
# CAKI-1 = assay: Growth inhibition of human Caki1 cells; type: functional
# SF-295 = assay: Growth inhibition of human SF295 cells; type: functional
# PPC-1 = assay: Antiproliferative activity against human PPC1 cells after 96 hrs by SRB assay; type: functional, cell-based; settings: PPC-1, 96 h
# How it was run: (§2)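 Prostate lines in RPMI1640/10% FBS; RH7777 in DMEM/10% FBS. Cells TCA-fixed, stained with 0.4% SRB, absorbance read at 540 nm. IC50 from nonlinear regression of % survival against concentration.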
# A-375 = assay: Antiproliferative activity against human A375 cells after 48 hrs by SRB assay; type: functional, cell-based; settings: A-375, 48 h; how it was run: as §1
# 786-0 = assay: Growth inhibition of human 786-0 cells; type: functional
# PC-3 = assay: Antiproliferative activity against human PC3 cells after 96 hrs by SRB assay; type: functional, cell-based; settings: PC-3, 96 h
# [2] = Growth inhibition of human Hs 578T cells; type: functional
# HOP-92 = assay: Growth inhibition of human HOP92 cells; type: functional
# [3] = Selectivity ratio of IC50 for human fibroblasts to IC50 for human melanoma cells; type: ADME; settings: human fibroblasts and human melanoma cells, read-out: Ratio IC50
# M14 = assay: Growth inhibition of human M14 cells; type: functional
# SF-268 = assay: Growth inhibition of human SF268 cells; type: functional
# DU-145 = assay: Antiproliferative activity against human DU145 cells after 96 hrs by SRB assay; type: functional, cell-based; settings: DU-145, 96 h; how it was run: as §2
# HL-60(TB) = assay: Growth inhibition of human HL-60(TB) cells; type: functional
# LNCaP = assay: Antiproliferative activity against human LNCAP cells after 96 hrs by SRB assay; type: functional, cell-based; how it was run: as §2
# OVCAR-5 = assay: Growth inhibition of human OVCAR5 cells; type: functional
# SN12C = assay: Growth inhibition of human SN12C cells; type: functional
# [4] = Growth inhibition of human […] cells; type: functional
# [5] = read-out: LC50 (the source's name)
smiles,measurement,setting,value
CCCCCCCCCCCCCCCCCCNC(=O)[C@@H]1CSC(c2ccccc2)N1 (mixture of isomers),GI50,HCT-116,1.31 µM
same,TGI,HCT-116,2.58 µM
same,CC50,HCT-116; [5],5.08 µM
same,GI50,MDA-MB-231,1.61 µM
same,TGI,MDA-MB-231,3.12 µM
same,CC50,MDA-MB-231; [5],6.05 µM
same,IC50,[1],29.8 µM
same,GI50,OVCAR-8,2.24 µM
same,TGI,OVCAR-8,6.14 µM
same,CC50,OVCAR-8; [5],> 100 µM
same,GI50,CAKI-1,2.3 µM
same,TGI,CAKI-1,4.31 µM
same,CC50,CAKI-1; [5],8.08 µM
same,GI50,SF-295,4.37 µM
same,TGI,SF-295,15.9 µM
same,CC50,SF-295; [5],74.7 µM
same,IC50,PPC-1,2.4 µM
same,IC50,A-375,15 µM
same,GI50,786-0,1.78 µM
same,TGI,786-0,3.17 µM
same,CC50,786-0; [5],5.63 µM
same,IC50,PC-3,10 µM
same,GI50,[2],1.82 µM
same,TGI,[2],4.08 µM
same,CC50,[2]; [5],9.14 µM
same,GI50,HOP-92,2.06 µM
same,TGI,HOP-92,4.12 µM
same,CC50,HOP-92; [5],8.27 µM
same,selectivity ratio,[3],2.6
same,GI50,M14,1.44 µM
same,TGI,M14,2.75 µM
same,CC50,M14; [5],5.24 µM
same,GI50,SF-268,1.2 µM
same,TGI,SF-268,2.57 µM
same,CC50,SF-268; [5],5.53 µM
same,IC50,DU-145,10.8 µM
same,GI50,HL-60(TB),2.03 µM
same,TGI,HL-60(TB),3.8 µM
same,CC50,HL-60(TB); [5],7.11 µM
same,IC50,LNCaP,4.2 µM
same,GI50,OVCAR-5,1.91 µM
same,TGI,OVCAR-5,3.32 µM
same,CC50,OVCAR-5; [5],5.76 µM
same,GI50,SN12C,1.94 µM
same,TGI,SN12C,3.35 µM
same,CC50,SN12C; [5],5.79 µM
same,GI50,[4],2.12 µM
same,TGI,[4],4.63 µM
same,CC50,[4]; [5],11.7 µM
